First the molecules themselves.
B1: tRNA (parent)
chain: GUUCCGUUGGCGUAAUGGUAACGCGUCUCCCUCCUAAGGAGAAGACUGCGGGUUCGAGUCCCGUACGGAACG

Here are results for 167 variants from the RNAGym collection of RNA variant scans (doi:10.1126/science.aae0568).

Variants at the floor of the assay were thinned out.

In this data set the parent is B1. Description: yeast fitness relative to wild type (ratio to wild type); higher = fitter; tRNA-Arg(CCU), competitive growth, 37 C, YPD. An outline of the steps: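 Amplicons of the tRNA-Arg(CCU) gene were sequenced, 100-nucleotide paired-end, from the start population and from each end population of a pooled yeast competition. The competition, in six parallel replicates, lasted 24 hours in YPD at 37°C. Fitness relative to wild type was calculated from changes in genotype frequencies. Genotypes had to have ≥ 100 starting reads, and estimates < 0.5 were set to 0.5.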
With C11U C33G U54A U64A, the yeast fitness is not above 0.5. For G9A C11A G50C C55A the value was not above 0.5; for G10A C33U U64A, 0.553. Under C29U C60G stands 0.515; under C4U C46G C66G, 0.539; under C5A C31U U35C A69U, 0.539.

For A42U A65C G67U, the yeast fitness was not above 0.5. Under C27U C29G C46A stands 0.539. Under C49U U59A C61A stands not above 0.5; under G51C G58A, 0.789; under C31G A43G C49U G68A A69C, not above 0.5.

In the case of U16A U28C G38C G39A A70G, the yeast fitness was not above 0.5. With G18A C49G C60G, the yeast fitness is not above 0.5. Under G38A A57G stands 0.854; under C5G G51U G67C, not above 0.5; under C4U A43C G67A, 0.733.

In the case of C11G A14C G18C C29G C49U A65C, the yeast fitness is not above 0.5.

For C29U G50C, the yeast fitness came out at 0.664. For U26C C46A U47G G50A A69U the value was not above 0.5. Under U7G C27G U28G C66U stands not above 0.5; under C4G C34U C49A G68C, not above 0.5; under A21C C30U C62A, 0.644. For U3A G39C the value was 0.822; for A36U A42C, 0.595; for U7A A21U G38C A45G U59A, not above 0.5.

As to G10U A14U G44C, the yeast fitness is 0.646.

Regarding A15G A43C, the yeast fitness came out at 0.847.

As for G6C U32C, the yeast fitness stood at 0.994.

With C4G A20U A57U C66U, the yeast fitness is not above 0.5. U7G G10A C27U G68A: the yeast fitness was not above 0.5. Under C24G A37G G56A G58A G67A stands not above 0.5; under C4G C11A C46G, 0.693; under G17U G38A G68A, not above 0.5.

Take A40G G51C: the yeast fitness stood at 0.664. Under G17C G39C A45G U54A stands not above 0.5. Turning to A15G G41C C49G C55U C61A, the yeast fitness was 0.638. Under G6A C11A C46A A57G stands not above 0.5. For C4A U8A C24U G44A A70C the value was not above 0.5. Regarding G6C C33G A36C C49A, the yeast fitness is not above 0.5. As to C5A A14C C29A G41C, the yeast fitness was determined as 0.683. For C30G G41A A45C U64A the value was 0.579; for U2C U13G G67U, not above 0.5; for C5U G56A, 0.937. For U3C A15G the value was 1.03.

Consider A20G U53A, for which the yeast fitness came out at 0.692. For C27U C33U G51A the value was 0.612; for G17A A45U, 0.763; for C5U U13A C29G C31A C61U, not above 0.5.

Regarding C31G A69G, the yeast fitness was determined as 1.02. For G9C C29U C55G, the yeast fitness was not above 0.5.

With G23A C46G, the yeast fitness is 0.683. On to A36G A45C U47C G48A, for which the yeast fitness was not above 0.5. Under A37C A42U C49A A65U stands 0.609.

In the case of U7G C46U C60A, the yeast fitness is not above 0.5. For U8C A40C A65C G68C the value was not above 0.5; for U28A C61G C62G, 0.533. For U7C C22G the value was 0.842; for C29A G39C, 0.817; for U2A C33G G51C C66G G67A A69C, not above 0.5.

On to C24G C33G C66U, for which the yeast fitness is not above 0.5. Regarding G10C C29U C31U U54G A65U G67A, the yeast fitness is not above 0.5. For G9A U59A C66A the value was 0.55; for C4G A14G G68A, 0.59.

Regarding C24G G25A C31G U64C, the yeast fitness is 0.75. Under C5G U19A stands 0.818; under G6C G25C, 0.971.

Consider C4G A37C G38A G63A, for which the yeast fitness was not above 0.5. For U2C C5G C62U the value was 0.717; for C5A A20G A65U, not above 0.5. For G39C C62G the value was 0.607. Under C4U C5U G48A G51C stands not above 0.5; under U28C U47A C61G G67C, not above 0.5. For A15U C29A C49G A69U, the yeast fitness was not above 0.5. Under C27U G39C C49U stands not above 0.5; under C11A C24U G56A G67C A70G, not above 0.5. Under C5A U13G C24G C31A stands 0.514. Under A14C A45U G48A stands not above 0.5; under C5G G6C U26G C61U, 0.59; under C33G U47G C66U, 0.56. U2G G10C G67C: the yeast fitness is not above 0.5. For A36G C60U the value was 0.793.

On to G12C C27U C33A A45C U54A C62U, for which the yeast fitness was not above 0.5. Under G9C C11G C24U stands not above 0.5.

For the variant C34G A42G C49A, the yeast fitness was not above 0.5. For G9A G10A C34U C66U the value was not above 0.5.

For C4G U13C A45U G56C, the yeast fitness was not above 0.5.

In the case of G6A G68C, the yeast fitness came to 0.754. Under A43C U53A U54C stands 0.583. For C4A G23A C33G G58C the value was not above 0.5; for U28A C29G C33U C34G A42U U59C, not above 0.5. As for C31U A37C A43U G50C A69U, the yeast fitness is not above 0.5. For A15G G17C G23A G25A C66U the value was not above 0.5. Consider A43U A57U, for which the yeast fitness came out at 0.761. Under G50C G51A C62U stands not above 0.5; under A14C G56A, 0.762. Under A21U U64G A69G stands not above 0.5; under G9A G10A C46G, not above 0.5; under C33U C49A G58C A69U, 0.52. Under G38A C49U U54C stands not above 0.5; under G23C G50C G63C G67A, 0.64; under U13A U64A, 0.832. In the case of C5U C46U A57G A70C, the yeast fitness was not above 0.5.

On to U8C G9A U13C A20C, for which the yeast fitness came out at 0.541. For C11A C46A the value was 0.745. For C4U A14U A36U the value was 0.545; for A20C G67C, 0.654; for A40G U53C, 0.827.

For the variant C31A G52C, the yeast fitness was not above 0.5. For C24U C34U C46U the value was not above 0.5; for C5U U35G, 0.592; for U2A A20U C34A C61U A65U, not above 0.5. Under A15G C30A stands 0.807. For C31U C34U the value was 0.748; for G12C U35C, 0.691. With U19C C31G C49U, the yeast fitness turned out to be 0.736. Under C11U C27U G52C C55G stands not above 0.5; under U7G G67A, 0.826.

Consider U3C G17A C29U C33U C60G, for which the yeast fitness was not above 0.5. Take U7G G41A G48A: the yeast fitness stood at 0.911. In the case of G10A C22U, the yeast fitness was 0.647. Take C46U U47A G68C: the yeast fitness turned out to be 0.558.

As for C29G C34U G63A G67A A69G, the yeast fitness is not above 0.5.

For the variant A21C A42U, the yeast fitness was determined as 0.639. Under G12C C31U U59A stands 0.6; under U7C C30U G39C U64C, not above 0.5.

Consider U16A C33G, for which the yeast fitness amounted to 0.612. For C27A C34G A42G G50A C62G the value was not above 0.5; for U3C A21G, 0.962. With A20C G23A A43G C55G C60A, the yeast fitness is not above 0.5. For U3A C31U U47C the value was 0.871. Under U13G C24U C34A C49U G63A stands 0.554; under A14G U19C A20U, 0.773. Under U8G C66U stands 0.668. Turning to C22A A65U A70G, the yeast fitness amounted to 0.662. Under C24G C30G U59G stands 0.64; under A14C C27G C33A A45U G63C A69G, not above 0.5. For A21U A36G U47C U59A, the yeast fitness worked out at 0.729. For C5G U13C A37U G51C A57C the value was not above 0.5. Under G9A C11G C22U A40G A70G stands not above 0.5; under C22A G25A C27U A43C G44A, not above 0.5; under G9C C34G C61U C66U, 0.58. For U28C A37C A40U G50A C60G the value was not above 0.5; for C11U A15C A65C A70U, not above 0.5. In the case of U2A G9A A37G U47C A65C, the yeast fitness is not above 0.5. For G10C G12C C33U U35G C49G the value was not above 0.5; for U13A A20C C33A G39A, not above 0.5; for A15G G38C C60G, not above 0.5. Under G25C G67A G68A stands 0.655; under A14U G18C G25A A70G, not above 0.5.

As to A20G A65C, the yeast fitness was 1.06. Under A43U U53A A69C stands 0.614; under C55U C61G, not above 0.5; under C27A A42C C60U, not above 0.5. Under U2G G67U stands 0.821; under G10A C27U, 0.817. In the case of C30A C46U, the yeast fitness turned out to be 0.939. Under A15U C31A stands 0.588. For C33A C60U the value was not above 0.5; for C29G U32C C46U, not above 0.5. Under C11A G41A G56A C62A stands not above 0.5; under G6A U7A A20G C46G, 0.538; under C11G A14U A21U A69U, not above 0.5. In the case of C34U U54G, the yeast fitness came out at 0.612. Regarding U3C U47C, the yeast fitness was determined as 0.866. For U7C G12A U13C U26C the value was 0.565; for U13A C24G G25A G39C A40C G51C, 0.745. For C22U C24G C61A the value was 0.53.
